In data set [1] the target is T1, Cytochrome P450 2A6 (Homo sapiens, UniProt P11509).
T1 sequence (P11509 whole entry): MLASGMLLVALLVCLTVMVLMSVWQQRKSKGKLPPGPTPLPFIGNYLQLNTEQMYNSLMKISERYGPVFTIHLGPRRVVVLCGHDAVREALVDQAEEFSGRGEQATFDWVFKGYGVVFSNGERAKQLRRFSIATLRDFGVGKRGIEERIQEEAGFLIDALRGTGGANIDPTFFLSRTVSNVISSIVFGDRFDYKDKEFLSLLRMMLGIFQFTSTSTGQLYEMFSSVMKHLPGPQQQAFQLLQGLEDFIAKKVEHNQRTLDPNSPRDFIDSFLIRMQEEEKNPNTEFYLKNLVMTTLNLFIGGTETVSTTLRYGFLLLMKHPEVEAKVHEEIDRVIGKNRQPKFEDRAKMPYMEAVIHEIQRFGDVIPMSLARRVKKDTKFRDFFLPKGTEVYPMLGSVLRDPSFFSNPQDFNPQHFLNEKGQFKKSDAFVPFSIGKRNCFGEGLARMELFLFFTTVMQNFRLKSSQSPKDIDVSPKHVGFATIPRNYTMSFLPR
The experiment in a line: Inhibition of CYP2A6 in human liver microsomes assessed as coumarin 7-hydroxylation after 3 mins by LC-MS/MS analysis in presence of NADPH. The class given is ADME. On the technique in general: Liver microsomes are a subcellular fraction often used to study metabolism.

The target of data set [2] is T2, Cytochrome P450 1A2 (Homo sapiens, UniProt P05177).
T2 sequence (P05177 whole entry): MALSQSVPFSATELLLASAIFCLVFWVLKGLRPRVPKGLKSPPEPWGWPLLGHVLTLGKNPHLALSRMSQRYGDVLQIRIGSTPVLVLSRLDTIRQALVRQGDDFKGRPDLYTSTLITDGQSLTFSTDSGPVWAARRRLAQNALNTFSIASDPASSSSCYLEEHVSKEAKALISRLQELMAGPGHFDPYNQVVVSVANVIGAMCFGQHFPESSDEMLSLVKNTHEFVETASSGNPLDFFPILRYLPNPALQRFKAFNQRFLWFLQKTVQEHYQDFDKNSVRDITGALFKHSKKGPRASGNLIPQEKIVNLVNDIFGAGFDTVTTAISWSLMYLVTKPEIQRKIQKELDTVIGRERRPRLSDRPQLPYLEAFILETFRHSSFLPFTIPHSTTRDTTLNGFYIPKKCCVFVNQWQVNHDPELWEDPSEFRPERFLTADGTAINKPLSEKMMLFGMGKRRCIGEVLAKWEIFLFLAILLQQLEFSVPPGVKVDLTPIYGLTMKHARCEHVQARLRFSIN
As to the kind of experiment: Inhibition of CYP1A2 in human liver microsomes assessed as phenacetin O-deethylation preincubated for 15 mins by LC-MS/MS analysis in presence of NADPH. The class given is ADME.

In data set [3] the target is T2, Cytochrome P450 1A2. As to the kind of experiment: Inhibition of CYP1A2 in human liver microsomes assessed as phenacetin O-deethylation after 3 mins by LC-MS/MS analysis in presence of NADPH. The class given is ADME.
In data set [4] the target is Cytochrome P450 3A4 (Homo sapiens, UniProt P08684). As to the kind of experiment: Drug metabolism assessed as human CYP3A4-mediated 5-hydroxy saxagliptin formation at 10 uM after 30 mins by LC-MS/MS analysis. The class given is ADME. As to conditions: recombinant enzyme, 0.5 h; call rule not given here.
Data set [5] in a line: Drug metabolism in human assessed as parent compound level in feces at 50 mg, po after up to 168 hrs by LC-MS/MS analysis. The class given is ADME, organism-based. Particulars: read-out: Drug metabolism.
Data set [6] concerns the target Cytochrome P450 3A5 (Homo sapiens, UniProt P20815). As to the kind of experiment: Drug metabolism assessed as human CYP3A5-mediated 5-hydroxy saxagliptin formation at 10 uM after 30 mins by LC-MS/MS analysis. The class given is ADME. Particulars: recombinant enzyme, 0.5 h.
A short description of data set [7]: Drug metabolism in human assessed as metabolite level in urine at 50 mg, po up to 168 hrs by LC-MS/MS analysis. The class given is ADME, organism-based. Particulars: in vivo. A digest of the protocol: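 Single 50-mg oral solution dose of [14C]saxagliptin (91.5 µCi) given to healthy male subjects after a 10-h fast. Urine collected as 0–12 h and 12–24 h pools, then in 24-h intervals to 168 h. Saxagliptin and M2 measured by validated positive-ESI LC-MS/MS with MRM; urine standard curves 25–5000 ng/ml for saxagliptin and 50–10,000 ng/ml for M2.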

In data set [8] the test system is Hepatocyte. As to the kind of experiment: Induction of CYP3A4 mRNA expression in human hepatocytes assessed as testosterone 6beta-hydroxylation up to 25 uM by LC-MS/MS analysis. The class given is ADME, cell-based. A digest of the protocol: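 Primary hepatocytes from three donors treated once daily for 3 days: saxagliptin 0.2–25 µM, M2 0.2–100 µM, 0.1% DMSO as vehicle. Microsomal activity assayed by LC-MS/MS: phenacetin 100 µM with 0.02 mg/ml protein (CYP1A2), bupropion 250 µM with 0.02 mg/ml (CYP2B6), testosterone 200 µM with 0.01 mg/ml (CYP3A4). mRNA measured by TaqMan qPCR as 2^ΔCT relative to endogenous control and DMSO.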

Each structure is given as a SMILES string.

Chain of Cytochrome P450 3A5 (P20815 whole entry): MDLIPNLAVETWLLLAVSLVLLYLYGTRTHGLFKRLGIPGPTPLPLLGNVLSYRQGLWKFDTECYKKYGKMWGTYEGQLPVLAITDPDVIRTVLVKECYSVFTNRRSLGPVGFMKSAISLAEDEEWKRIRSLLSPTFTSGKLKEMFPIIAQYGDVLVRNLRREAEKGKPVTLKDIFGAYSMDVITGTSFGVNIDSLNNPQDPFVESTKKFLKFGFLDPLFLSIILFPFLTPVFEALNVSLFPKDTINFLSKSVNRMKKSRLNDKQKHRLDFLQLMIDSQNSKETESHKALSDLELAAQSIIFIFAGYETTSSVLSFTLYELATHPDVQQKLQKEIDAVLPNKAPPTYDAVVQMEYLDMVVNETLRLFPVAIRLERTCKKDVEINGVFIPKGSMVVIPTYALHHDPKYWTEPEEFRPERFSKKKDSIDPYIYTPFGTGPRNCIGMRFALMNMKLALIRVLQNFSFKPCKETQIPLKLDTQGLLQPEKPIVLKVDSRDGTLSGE
Chain of Cytochrome P450 3A4 (P08684 whole entry): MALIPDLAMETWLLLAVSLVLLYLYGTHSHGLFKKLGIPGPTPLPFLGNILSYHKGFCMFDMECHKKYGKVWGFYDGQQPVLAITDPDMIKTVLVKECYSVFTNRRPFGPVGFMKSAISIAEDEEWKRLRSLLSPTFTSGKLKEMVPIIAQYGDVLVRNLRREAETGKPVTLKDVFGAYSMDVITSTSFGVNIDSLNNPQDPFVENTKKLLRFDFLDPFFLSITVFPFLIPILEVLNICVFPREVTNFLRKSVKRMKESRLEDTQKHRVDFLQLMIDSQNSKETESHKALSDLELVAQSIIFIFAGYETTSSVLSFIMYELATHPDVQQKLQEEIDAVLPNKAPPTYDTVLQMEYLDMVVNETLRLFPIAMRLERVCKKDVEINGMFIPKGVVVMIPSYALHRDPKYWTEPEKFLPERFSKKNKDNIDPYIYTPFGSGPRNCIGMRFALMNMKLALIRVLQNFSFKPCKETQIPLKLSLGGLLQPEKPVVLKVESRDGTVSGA

For `N#C[C@@H]1C[C@@H]2C[C@@H]2N1C(=O)[C@@H](N)C12CC3CC(O)(CC(O)(C3)C1)C2`, the IC50 in data set [1], in data set [2] and in data set [3] was more than 200 µM each time.

Consider `N#C[C@@H]1C[C@@H]2C[C@@H]2N1C(=O)[C@@H](N)C12CC3CC(CC(O)(C3)C1)C2` [SAXAGLIPTIN ANHYDROUS], for which the Drug metabolism result in data set [4], in data set [6] and in data set [7] was “metabolite_detected” each time. The dose excreted at 168 h in data set [5] is 0.5%. For the same compound, the Activity entry in data set [8] is listed as “Not Active”.

As a reminder, the IC50 is the midpoint of a concentration-inhibition curve.

The record behind these values is ChEMBL document CHEMBL3526095, “Characterization of the in vitro and in vivo metabolism and disposition and cytochrome P450 inhibition/induction profile of saxagliptin in human” (Drug Metab Dispos, 2012).
